Source: PubChem
Rows were chosen to be rich in hits. Some 2.2% of all compounds tested hit in one or more screens of this group.
DDE Tn7 FP inh = disrupts Tn7 cyclic peptide binding to fibrin D-Dimer-E complex; actives 0.13% (n = 370,000); P02675; inhibition, % at 8.3 µM; FP displacement of FITC-Tn7 peptide from fibrin DD(E); 0% = median of compound wells per plate; AID 720508;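 active = inhibition above the mean of compounds falling within the control limits plus 3 SD of them, cut at about 14% in these data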
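Assay system: human fibrin DD(E). Input: DD(E) 2 µM final. Medium: Tris buffer with calcium and detergent, pH 7.8. Compound dosing: single point at 8.3 µM. Timing: 10 min plus 3 h, room temperature. Technique: fluorescence polarization of the labelled Tn7 tracer. Read-out: percent inhibition. Replicates: singlicate testing.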
SKN-1 block = blocks SKN-1 activity in C. elegans | C. elegans VP596 Pgst-4::GFP/RFP ratio, acrylamide-induced, 24 h | actives 0.49% (n = 360,000) | inhibition, % at 21.8 µM;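 active = interference check ratio from 0.5 to 1.5 plus GFP to RFP signal ratio inhibition reaching or exceeding a fixed threshold, cut at about 30% in these data, passing the limit was not always enough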
KLK7 zymogen act = proKLK7 (human) activation, primary screen | actives 0.9% (n = 370,000) | activation, % at 7 µM | P49862 | purified proKLK7, EDANS-DABCYL substrate fluorescence; 100% is mature enzyme control, 0% vehicle;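 active = activation above the mean of all tested compounds plus 3 SD, computed per campaign excluding outliers beyond control limits, cut at about 13% in these data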
Target sequence (P49862 whole entry, looked up): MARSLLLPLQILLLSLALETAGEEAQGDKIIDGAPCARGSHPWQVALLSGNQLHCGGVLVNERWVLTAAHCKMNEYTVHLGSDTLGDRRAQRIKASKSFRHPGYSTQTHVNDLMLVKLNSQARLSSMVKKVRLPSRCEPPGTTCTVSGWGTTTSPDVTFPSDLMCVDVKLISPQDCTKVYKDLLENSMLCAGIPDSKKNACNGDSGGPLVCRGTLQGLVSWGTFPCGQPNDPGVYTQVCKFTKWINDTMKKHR
MT1-MMP act inh = blocks activation of human MT1-MMP. P50281. HT1080 RFP-PRO-GFP cells, GFP/RFP ratio fluorescence, overnight; percent of plate control window, DMSO zero. GFP/RFP ratio change, % at 20 µM. actives 0.061% (n = 360,000). AID 651647;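 active = GFP/RFP ratio change of at least 30% with cell ATP level not reduced by more than half and red fluorescence within 50% of control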
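Material: RFP-PRO-GFP reporter HT1080 cells. Dosing: single-point 20 µM compound, 1% DMSO. Controls: DMSO and RFP-L50D-GFP cell wells. Timing: cells overnight before dosing, compound overnight, 37 °C, 5% CO2. Measure: GFP/RFP fluorescence ratio.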
DDE Tn6 FP inh = disrupts Tn6 cyclic peptide binding to fibrin D-Dimer-E complex; AID 720509; actives 0.21% (n = 370,000); inhibition, % at 8.3 µM; P02675; Fibrin DD(E) TRITC-Tn6 fluorescence polarization displacement;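 active = inhibition above a per-campaign cutoff: mean of compounds within control limits plus 3 SD, cut at about 15% in these data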
Neddylation inh = blocks human cullin neddylation; P61081+Q13564; TR-FRET cullin neddylation, biochemical; calls only at 25 µM; actives 0.58% (n = 360,000); AID 651699; in the data active = inhibition above about 36%
Large screens that a line does not name were inactive.

COCCn1cnnc1SCC(=O)Nc1sccc1C(N)=O	none
CC(NC(=O)c1ccccc1O)c1ccccc1 (stereo unspecified)	Neddylation inh active
Nc1ccc(C(=O)Nc2ccc3nc(-c4ccncc4)[nH]c3c2)cc1	none
O=C(COC(=O)c1ccc(Br)o1)Nc1ccc(S(=O)(=O)N2CCCC2)cc1	SKN-1 block 40
CCc1ccc(NC(=O)c2cc(-c3ccco3)on2)cc1	SKN-1 block 45 (not shown: Neddylation inh)
Clc1ccc(OCCCCSc2ncccn2)cc1	SKN-1 block 91.4
CN(C)c1ccc(N=Nc2nc3ccccc3n2C)cc1	SKN-1 block 62
CCN(C(=O)c1cc2c(=O)n3cccc(C)c3nc2s1)C1CCCCC1	none (not shown: Neddylation inh)
O=C(Nc1ncc2c(n1)-c1ccccc1OC2)c1cccc([N+](=O)[O-])c1	none
COc1ccc(NC(=O)CCC(=O)OCc2ccc(C(=O)Oc3ccc(Cl)cc3)cc2)cc1	none
C(=N/n1c2ccccc2c2ccccc21)/c1ccco1	SKN-1 block 51.1
O=C(Nc1cccc(Cl)c1)c1cc(-c2ccco2)on1	SKN-1 block 39
CN1CCCCc2c1nc1ccccc1c2N (tested in a mixture with another compound)	none
CCCCCCCCNc1ncnc2ccccc12	SKN-1 block 50.6 (no result: DDE Tn7 FP inh, KLK7 zymogen act, DDE Tn6 FP inh)
OCc1cccc(-c2csc(C(O)(c3ccccc3)C(F)(F)F)n2)c1 (stereo unspecified)	SKN-1 block 35
Cc1cc(C)n2c(SCCC(C)C)nnc2n1	DDE Tn7 FP inh 15
COCCCNC(=O)c1ccc2c3c(onc13)-c1ccccc1C2=O	SKN-1 block 62.1 (no result: DDE Tn7 FP inh, KLK7 zymogen act, DDE Tn6 FP inh)
O=[N+]([O-])c1ccc(NN=Cc2cccc([N+](=O)[O-])c2)cc1	SKN-1 block 38.3
Cn1c(N)c(C(=O)COC(=O)c2ccc3c(c2)OCCO3)c(=O)n(C)c1=O	none
Cc1cc2cc3c(=O)[nH]c(=O)cc-3n(CC(O)C(O)C(O)CO)c2cc1C (stereo unspecified)	none
Oc1c(N=Nc2ccccn2)ccc2ccccc12	SKN-1 block 46.1
O=C(NCCN1C(=O)C2C3C=CC(C3)C2C1=O)Nc1ccccc1O (stereo unspecified)	SKN-1 block 38.0
O=[N+]([O-])c1cccc(S(=O)(=O)N/N=C\c2ccc3c(c2)OCO3)c1	none
CSc1ccc(S(=O)(=O)N2CCC(C(=O)Nc3ccccc3C(F)(F)F)CC2)cc1	SKN-1 block 42.1
Cc1nnsc1-c1c(C(=O)Oc2ccccc2)c(C)nn1-c1ccccc1	none
O=c1c2ccccc2[nH]c2ccc(F)cc12	none (not shown: Neddylation inh)
Cc1ccccc1Oc1nc2ccccc2n2cnnc12	none
COc1ccc(CC(=O)OCC(=O)NC(=O)Nc2ccccc2F)cc1	none
Nc1c(C(=O)Nc2ccc(Cl)cc2)oc2ccccc12	Neddylation inh active
O=C(Nc1ccccc1)O/N=C/c1ccc(F)cc1	SKN-1 block 37
CCCN(CCC)CCNC(=O)c1cc2c(=O)n(CC)c3ccccc3c2s1	none (not shown: Neddylation inh)
CS(=O)(=O)N1N=C(c2ccc(Br)cc2)CC1c1ccc2c(c1)OCO2 (stereo unspecified)	none (no result: DDE Tn7 FP inh, KLK7 zymogen act, DDE Tn6 FP inh)
Clc1ccc2oc(-c3cccnc3)nc2c1	SKN-1 block 50
Cc1ccsc1/C=C/C1=Cc2c(sc(NC(=O)CSc3n[nH]c(N)n3)c2C#N)C(C)(C)C1	none
O=[N+]([O-])c1ccc(NCc2ccc(Cl)cc2)nc1	SKN-1 block 43.0
COc1cc(/C=N/NC(=O)c2cc(C3CC3)[nH]n2)cc(OC)c1OC	none
CCOC(=O)c1cc(C(C)=O)n2ccccc12	none
O=C(NC1CCCCC1)C1CCN(c2nccs2)CC1	none
N#CCCN(CCC#N)C(=O)C1c2ccccc2Oc2ccccc21	DDE Tn6 FP inh 58.6
CCOC(=O)N1CCN(Cc2cc(Cl)c3cccnc3c2O)CC1	none (no result: SKN-1 block, MT1-MMP act inh, Neddylation inh)
O=C(COc1ccc(Br)cc1CO)Nc1ccc(S(=O)(=O)N2CCCC2)cc1	none
CC1(C)CC(=O)C=C(c2ccc(-c3cccc(C(N)=O)c3)cc2)C1=O	none
OCCNc1c2ccccc2nc2ccccc12	none
CCOC(=O)C1CCN(C(=O)c2ccc3c(c2)S(=O)(=O)c2ccccc2C3=O)CC1	SKN-1 block 36
COc1ccccc1C1CN(c2ccc(F)cc2F)N=C1c1cccs1 (stereo unspecified)	SKN-1 block 44 (not shown: Neddylation inh)
Cc1nonc1OC(C)CNc1ccc([N+](=O)[O-])cc1 (stereo unspecified)	SKN-1 block 36
Cc1cc(C(=O)N2CCCC(N3CCN(c4ccccc4C)CC3)C2)no1 (stereo unspecified)	none
Cn1nc(C(=O)N2CCN(S(=O)(=O)c3ccccc3)CC2)c2ccccc2c1=O	SKN-1 block 38
O=[N+]([O-])c1ccc(Nc2ccc3ccccc3c2)nc1	none
CN(C)CCCN1C(=O)c2cccc3c(Br)ccc(c23)C1=O	none
CCOC(=O)Nc1nc(-c2ccc(Cl)cc2Cl)cs1	SKN-1 block 57.1
O=C(NCc1cccs1)c1csc([C@@H]2O[C@H](CO)[C@H](O)[C@H](O)[C@H]2O)n1	SKN-1 block 43
CCCCc1cc(=O)oc2cc(C)cc(OC(C)C(=O)NCC3CCC(C(=O)O)CC3)c12 (stereo unspecified)	none (not shown: Neddylation inh)
Cc1ccc(CC(=O)NCCCn2ccnc2)cc1	none
Cn1c(COc2ccccc2)nnc1SCC(=O)Nc1ccc(S(=O)(=O)Nc2nccs2)cc1	none (no result: SKN-1 block, MT1-MMP act inh, Neddylation inh)
Clc1ccc(-c2cn3cccnc3n2)cc1Cl	SKN-1 block 42
Cc1ccc(Cc2c[nH]c(=S)s2)cc1	none
Cc1ncc(C(=O)O)c(C(=O)O)c1N	Neddylation inh active
O=C(Nc1nc(SCc2ccc(F)cc2)ns1)c1ccco1	SKN-1 block 54
COc1ccc(OCC(=O)Sc2ccc(C)cc2)cc1	SKN-1 block 43.3
Clc1cc(Cl)c2nc(N3CCCC3)sc2c1	SKN-1 block 37
CCCOc1ccc(C(=O)Nc2ccc(Cl)cn2)cc1	SKN-1 block 41
Cc1ccc(NC(=O)COc2ccc(Br)cc2CO)cc1S(=O)(=O)N1CCOCC1	SKN-1 block 41.2
Cc1cc(OCc2cccc(Cl)c2)c(C)cc1CN1CCOCC1	SKN-1 block 72.3
O=C(Nc1ccc(Cl)c(Cl)c1)Nc1ccon1	SKN-1 block 46
